Source: PubChem BioAssay (The Scripps Research Institute Molecular Screening Center)
In the library only some 2% were active in any assay of this set; here they are far more common.
ASAP1 GAP inh: blocks human ASAP1-stimulated Arf1 GTP hydrolysis | Q9ULH1 | GDP FP detection | inhibition, % at 16.5 µM | actives 0.19% (n = 360,000) | AID 624377;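 also: 0% = vehicle with enzyme and substrate and 100% = no enzyme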
TDP2 inh: blocks human TDP2 phosphodiesterase activity; AID 720702; actives 0.34% (n = 370,000); inhibition, % at 12.8 µM; O95551; recombinant TDP2, T5PNP hydrolysis, p-nitrophenol absorbance 415 nm;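 active = inhibition above the mean of all tested compounds plus 3 SD, set per campaign, cut at about 25% in these data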;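 also: 0% = DMSO with enzyme and 100% = buffer with substrate but no TDP2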
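test system = human TDP2 enzyme | input = TDP2 enzyme at 120 nM final | medium = 50 mM Tris-HCl pH 7.5 with Mg2+, KCl, DTT, BSA | also added = T5PNP substrate, 5 mM | times = 2 h at 37 °C | technique = epi absorbance | benchmarks = high control without enzyme, low control DMSO plus TDP2 | replication = each compound tested once, singlicate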
MBD2 inh: inhibitors of human MBD2 binding to methylated oligonucleotide | TR-FRET | inhibition, % at 4.4 µM | actives 0.31% (n = 370,000) | Q9UBB5; in the data active = inhibition above about 13%
LEDGF integ inh: blocks HIV-1 LEDGF/p75-dependent DNA integration; TR-FRET IN-LEDGF/p75 DNA integration, Eu/Cy5; inhibition, % at 3.7 µM; actives 0.64% (n = 370,000);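 active = inhibition above the screen-wide mean plus 3 SD, cut at about 13% in these data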;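 also: signal is the Cy5 over europium emission ratio at 671 and 618 nm; 0% = plate median of compound wells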
ARFGAP1 inhibitor: inhibits rat ARF GTPase activating protein 1 | actives 0.26% (n = 360,000) | inhibition, % at 16.5 µM | Q62848 | Arfgap1-stimulated ARF1 GTP hydrolysis, GDP FP detection;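 active = inhibition above a per-plate limit, mean inhibition of low control wells plus 3 SD, cut at about 25% in these data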;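 also: 0% = DMSO wells with enzyme and 100% = wells lacking Arfgap1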
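System: truncated rat Arfgap1 GAP domain / Benchmarks: high control wells lacking Arfgap1, low control full reaction with DMSO / Times: compound-enzyme preincubation 20 min, reaction 120 min, detection 60 min, 25 °C / Repeats: one replicate per compound / Also added: human ARF1(Δ1-17)-GTP substrate / Measured by: Tracer-displacement fluorescence polarization with EDTA stop, 620/688 nm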
UHRF1 MBD2 ctr: blocks human UHRF1 binding to methylated DNA; Q96T88; UHRF1 binding to methylated oligo, TR-FRET; inhibition, % at 4.4 µM; actives 0.75% (n = 370,000); AID 687016; in the data active = inhibition above about 21%;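 also: UHRF1 SRA domain binding a hemimethylated CpG hairpin DNA probe; 0% = median of test compound wells and 100% = reference inhibitor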
Target sequence (Q96T88 whole entry, looked up, the tested form may be a part): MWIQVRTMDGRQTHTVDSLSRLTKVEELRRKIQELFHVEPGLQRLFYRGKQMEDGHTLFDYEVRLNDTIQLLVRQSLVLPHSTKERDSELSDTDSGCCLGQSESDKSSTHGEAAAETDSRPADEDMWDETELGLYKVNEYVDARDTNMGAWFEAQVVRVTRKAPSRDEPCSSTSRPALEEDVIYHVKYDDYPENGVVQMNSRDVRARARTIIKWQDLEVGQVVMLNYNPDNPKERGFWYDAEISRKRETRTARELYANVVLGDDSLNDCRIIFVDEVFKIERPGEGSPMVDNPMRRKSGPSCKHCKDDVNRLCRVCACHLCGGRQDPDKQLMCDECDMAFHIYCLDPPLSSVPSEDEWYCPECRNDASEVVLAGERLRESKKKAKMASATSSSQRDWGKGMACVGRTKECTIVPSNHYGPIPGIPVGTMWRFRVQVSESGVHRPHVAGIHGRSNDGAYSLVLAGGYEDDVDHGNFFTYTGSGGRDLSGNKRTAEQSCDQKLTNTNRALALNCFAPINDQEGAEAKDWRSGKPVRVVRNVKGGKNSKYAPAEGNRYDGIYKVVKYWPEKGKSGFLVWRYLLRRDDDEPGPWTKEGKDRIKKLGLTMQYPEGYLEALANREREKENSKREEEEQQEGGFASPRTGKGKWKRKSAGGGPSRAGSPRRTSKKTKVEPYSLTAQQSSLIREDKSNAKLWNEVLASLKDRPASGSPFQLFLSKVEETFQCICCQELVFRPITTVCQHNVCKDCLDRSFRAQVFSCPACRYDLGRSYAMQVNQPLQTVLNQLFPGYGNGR
TDP2 confirm: human TDP2 inhibition, confirmation; shares compounds with TDP2 inh; recombinant human TDP2, absorbance read-out; inhibition, % at 12.8 µM; actives 22% (n = 1,100);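 also: 0% = vehicle with enzyme and 100% = no enzyme buffer only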
IN multimer up: activates HIV-1 integrase multimerization in LEDGF counter-screen | shares compounds with LEDGF integ inh | AID 1053131 | activation, % at 7.7 µM | TR-FRET HIV-1 integrase multimerization, biochemical | actives 17% (n = 2,000); in the data active = activation above about 8.9%
TR-FRET interf: TR-FRET optical interference, LEDGF/p75 integration counter-screen; shares compounds with LEDGF integ inh; TR-FRET optical interference counterscreen, HIV-1 IN multimerization; inhibition, % at 7.7 µM; 2,000 tested, under 10 active; AID 1053135;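 active = inhibition above the mean over all tested compounds plus 3 SD, which no compound reached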;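 also: 0% = integrase with antibodies and DMSO and 100% = antibodies without integrase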
LEDGF integ conf: LEDGF/p75-dependent HIV-1 integration inhibition, confirmation; shares compounds with LEDGF integ inh; TR-FRET LEDGF/p75-dependent HIV-1 integration, biochemical; inhibition, % at 3.7 µM; actives 36% (n = 2,000); AID 1053136; in the data active = inhibition above about 14%
Numbers without * were called inactive; . = no result given. Rule as the data show it, unless noted: active = inhibition above about 25%; inactive = the rest.

SMILES | ASAP1 GAP inh | TDP2 inh | MBD2 inh | LEDGF integ inh | ARFGAP1 inhibitor | UHRF1 MBD2 ctr | TDP2 confirm | IN multimer up | TR-FRET interf | LEDGF integ conf
C=CCn1c(NC(=O)c2ccccc2Cl)c(C#N)c2nc3ccccc3nc21 | -9.7 | 79.0* | 17.7* | 29.6* | -12.0 | 13.0 | 45.0* | -3.0 | 10.8 | 71.5*
Cc1ccccc1-c1cc2c(nn1)-c1ccccc1C2=O | 13.1 | 63.2* | -7.0 | 61.2* | 1.7 | 3.7 | 49.8* | -0.1 | 0.7 | 39.9*
CC(=O)N(/N=C1\Sc2ccccc2C1=O)c1ccccc1C | 8.4 | 62.9* | -8.2 | 33.9* | 8.1 | -8.0 | 63.1* | 0.5 | -1.9 | 43.7*
Nn1cnnc1N/N=C/c1ccc(Cl)cc1Cl | -14.0 | 72.9* | -4.4 | 47.9* | -1.8 | 10.8 | -7.4 | 0.6 | -2.0 | -1.6
Cc1ccc(C)c(NC(=O)[C@@H]2CCCN2S(=O)(=O)c2cccc3cccnc23)c1 | . | 2.8 | -3.2 | 2.3 | . | -2.2 | . | . | . | .
Cc1ccc(S(=O)(=O)N2CCCC(C(=O)Nc3c(C)n(C)n(-c4ccccc4)c3=O)C2)cc1C (centres undefined) | . | 6.8 | -2.8 | 2.9 | . | 1.1 | . | . | . | .
COc1cc(/C=N/Nc2nncn2N)ccc1OCc1c(C)no[n+]1[O-] | 4.9 | 67.7* | 2.2 | 58.8* | -1.6 | 8.2 | 6.0 | 0.6 | -2.8 | -3.0
COc1ccc(OC)c(C2C(C#N)=C(N)Oc3c2c(C)nn3-c2cccc(Cl)c2)c1 (centres undefined) | -9.1 | 82.1* | 6.7 | 17.2* | -4.2 | 15.0 | 7.8 | 0.1 | -0.4 | -5.7
CCCC1CCC2(CC1)CCC2OC(=O)Nc1ccccc1OC (centres undefined) | . | 5.2 | -2.6 | -1.5 | . | -2.5 | . | . | . | .
CCC1CCCCN1C(=O)c1ccc2nc(Cc3ccc(OC)cc3)oc2c1 (centres undefined) | 1.0 | 12.4 | 1.4 | -2.5 | 3.5 | 1.9 | . | . | . | .
COc1ccc(/C=N/Nc2nncn2N)cc1Br | -5.2 | 75.3* | -5.1 | 70.3* | 10.0 | 7.1 | 7.7 | 0.2 | -0.7 | -6.3
Cc1ccc(CS/C(Nc2ccccc2C)=C(\C#N)C(=O)NCc2ccco2)c(C)c1 | 6.7 | -16.1 | 6.5 | 2.0 | 5.3 | 19.7 | . | . | . | .
O=C(NCc1c(F)cccc1F)C1CCC(CNS(=O)(=O)c2cccc3cccnc23)CC1 (centres undefined) | . | 8.7 | 1.4 | 6.7 | . | -2.7 | . | . | . | .
C=CCN(C)CC#Cc1ccc(F)cc1 | . | 5.1 | 0.8 | 2.1 | . | 7.2 | . | . | . | .
CCC(=O)c1c[nH]c(C(=O)NCCc2ccccn2)c1 | -6.7 | -0.7 | -2.5 | 1.2 | 2.9 | -1.8 | . | . | . | .
COc1ccc(O)c(C(c2c(C)[nH][nH]c2=O)c2c(C)[nH][nH]c2=O)c1 | 22.8 | 73.1* | 9.2 | 22.2* | -4.1 | 14.2 | 72.8* | 0.2 | -0.6 | 12.5
O=C(Nc1c(-c2ccc(F)cc2)nc2ncccn12)c1ccc(F)cc1 | . | -2.6 | 0.2 | 0.3 | . | -2.4 | . | . | . | .
Cc1cc(=O)c2c(o1)C(=O)c1occc1C2=O | -4.9 | 35.8* | 11.4 | 50.5* | -25.7 | 40.4* | 21.3 | 35.1* | -125.3 | 56.2*
COc1ccccc1NC(=O)COC(=O)c1ccc([N+](=O)[O-])s1 | 0.3 | 31.6* | 5.2 | 16.6* | 5.1 | 1.9 | 24.2 | 0.3 | -1.5 | 44.3*
COc1ccccc1CC(=O)NCCN1C(=O)C2C3C=CC(C3)C2C1=O (centres undefined) | . | -0.6 | 3.2 | -1.6 | . | 1.8 | . | . | . | .
CC1=NN(c2ccccc2)C(=O)C1C=Nc1ccc(N(C)C)cc1 (centres undefined) | -34.0 | 31.7* | 11.0 | 59.9* | -38.6 | 31.9* | 7.6 | 5.6 | -28.1 | 9.1
COc1cc(C2C(C#N)=C(N)Oc3c2c(-c2ccccc2)nn3-c2ccccc2)cc(OC)c1OC (centres undefined) | -7.2 | 79.7* | -7.3 | 18.6* | 4.2 | -1.4 | 9.8 | 0.2 | -1.0 | 5.0
CCc1nnc(N/N=C/c2c(Cl)cccc2Cl)n1N | 1.8 | 59.8* | 3.7 | 49.0* | 0.0 | 6.1 | 10.7 | -4.0 | 14.2 | 12.5
COc1ccc(C=NNC(=O)c2ccncc2)cc1 | . | -0.9 | 1.6 | -3.7 | . | 1.7 | . | . | . | .
COc1cccc(CO[C@H]2C=C[C@@H](c3ccccc3)O[C@@H]2COC(C)=O)c1 | . | 2.7 | -0.3 | -1.6 | . | 1.4 | . | . | . | .
SMILES | ASAP1 GAP inh | TDP2 inh | MBD2 inh | LEDGF integ inh | ARFGAP1 inhibitor | UHRF1 MBD2 ctr | TDP2 confirm | IN multimer up | TR-FRET interf | LEDGF integ conf
N#CCCn1[nH]c(-c2ccccc2)cc1=O | 5.9 | 84.6* | 11.4 | 27.5* | -10.8 | 17.8 | 10.7 | 6.7 | -23.4 | 6.0
CCCC(C(=O)NCC1CCCO1)N(C(=O)CNS(=O)(=O)c1ccccc1)c1ccc(F)cc1 (centres undefined) | 5.6 | 9.6 | 0.0 | -2.7 | 5.3 | -1.8 | . | . | . | .
Cc1ccc(-c2cc3c(nn2)-c2ccccc2C3=O)cc1 | 2.0 | 9.7 | -4.0 | 3.8 | -5.8 | -6.5 | . | . | . | .
COc1ccc(Cl)cc1S(=O)(=O)N1CCN(C(=O)CSc2nc3ccccc3nc2N2CCCC2)CC1 | . | 0.4 | -3.0 | 0.7 | . | -1.6 | . | . | . | .
COc1ccc(CSc2nnc(SCC(=O)Nc3ccc4c(c3)OCO4)s2)cc1 | . | 5.5 | -5.8 | 0.1 | . | -1.5 | . | . | . | .
CCc1nnc(N/N=C/c2cccs2)n1N | 3.0 | 68.7* | 0.1 | 44.3* | 2.9 | 7.2 | 2.8 | 4.7 | -23.4 | 0.3
C(=NN=C(NN=Cc1cccs1)NN=Cc1cccs1)c1cccs1 | -3.7 | 54.4* | -4.2 | 34.0* | -8.9 | 4.8 | -0.8 | 0.4 | -1.3 | -11.3
CCOC(=O)C1=C(COC(=O)c2ccc([N+](=O)[O-])s2)NC(=O)NC1C (centres undefined) | -4.5 | 38.7* | -0.7 | 31.1* | -10.1 | 2.9 | 41.5* | 0.5 | -1.6 | 60.6*
CC1Sc2ccccc2N(Cc2ccccc2)C1=O (centres undefined) | 1.8 | 6.5 | 0.4 | -0.7 | -6.4 | -0.7 | . | . | . | .
CC(C)CNC(=O)OCc1cn(Cc2ccc(F)cc2F)nn1 | . | -1.6 | -7.0 | 7.6 | . | 2.6 | . | . | . | .
Nc1c2c(=O)[nH]c(O)cc2nn1-c1ccccc1 | 18.0 | 89.2* | -3.6 | 16.3* | -3.5 | 7.1 | 76.6* | 1.9 | -6.8 | 0.6
